Source: article PMC2659690 (Molecular Pharmaceutics, 2008)
Where a SMILES comes first, the peptide text is derived from it. [ ]: non-standard residue; d: D form. Sar = CNCC(=O)O

Key:
PEPT1 [1] = target: T1, PEPT1 (Homo sapiens, UniProt P46059); assay: [3H]Gly-Sar uptake inhibition in Capan-2 cells; format: cell-based; settings: read-out: IC50 [3H]Gly-Sar uptake inhibition Capan-2; Capan-2 cells, 10 μmol/L Gly-Sar, 30 min; mean ± SD, n = 3
T1 sequence (P46059 1-708): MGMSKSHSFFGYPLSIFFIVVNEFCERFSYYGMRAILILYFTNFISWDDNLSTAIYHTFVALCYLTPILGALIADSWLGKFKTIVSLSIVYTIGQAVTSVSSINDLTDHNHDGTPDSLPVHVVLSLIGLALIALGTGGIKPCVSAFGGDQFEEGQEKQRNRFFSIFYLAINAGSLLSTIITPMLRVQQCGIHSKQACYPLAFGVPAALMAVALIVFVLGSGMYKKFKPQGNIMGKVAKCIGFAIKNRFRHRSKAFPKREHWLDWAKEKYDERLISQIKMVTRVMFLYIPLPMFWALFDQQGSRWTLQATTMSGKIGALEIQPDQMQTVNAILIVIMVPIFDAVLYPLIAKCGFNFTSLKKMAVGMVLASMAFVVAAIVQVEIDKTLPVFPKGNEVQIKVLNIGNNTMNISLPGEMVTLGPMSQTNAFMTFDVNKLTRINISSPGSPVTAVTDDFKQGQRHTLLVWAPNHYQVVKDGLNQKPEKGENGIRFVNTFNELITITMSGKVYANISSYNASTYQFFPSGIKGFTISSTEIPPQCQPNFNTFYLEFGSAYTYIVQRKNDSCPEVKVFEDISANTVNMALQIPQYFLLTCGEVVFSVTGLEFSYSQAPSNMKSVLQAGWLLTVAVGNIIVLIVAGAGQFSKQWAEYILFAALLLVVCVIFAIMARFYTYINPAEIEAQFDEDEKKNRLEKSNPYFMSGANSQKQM

[2] = Stability in human plasma; format: in vitro ADME; settings: undiluted human plasma, 37 °C; mean ± SD, n = 3
Caco-2 cell homogenates = assay: Enzymatic stability in Caco-2 cell homogenate; format: in vitro ADME, human; settings: 500 μg/mL protein, 37 °C, mean ± SD, n = 3
Capan-2 cell homogenates = assay: Enzymatic stability in Capan-2 cell homogenate; format: in vitro ADME, human; settings: 500 μg/mL protein, 37 °C, mean ± SD, n = 3
PEPT1 [3] = target: T1, PEPT1; assay: [3H]Gly-Sar uptake inhibition in Caco-2 cells; format: cell-based; settings: read-out: IC50 [3H]Gly-Sar uptake inhibition Caco-2; Caco-2 cells, 10 μmol/L Gly-Sar, 30 min; mean ± SD, n = 3
AsPC-1 cell homogenates = assay: Enzymatic stability in AsPC-1 cell homogenate; format: in vitro ADME, human; settings: 500 μg/mL protein, 37 °C, mean ± SD, n = 3
thymidine phosphorylase = target: T2, thymidine phosphorylase (Homo sapiens, UniProt P19971); assay: Resistance to metabolism by thymidine phosphorylase; format: in vitro ADME; settings: 200 μM substrate, TP 2.0 ng/μL, phosphate buffer pH 7.0, 37 °C; mean ± SD, n = 3
T2 sequence (P19971 11-482): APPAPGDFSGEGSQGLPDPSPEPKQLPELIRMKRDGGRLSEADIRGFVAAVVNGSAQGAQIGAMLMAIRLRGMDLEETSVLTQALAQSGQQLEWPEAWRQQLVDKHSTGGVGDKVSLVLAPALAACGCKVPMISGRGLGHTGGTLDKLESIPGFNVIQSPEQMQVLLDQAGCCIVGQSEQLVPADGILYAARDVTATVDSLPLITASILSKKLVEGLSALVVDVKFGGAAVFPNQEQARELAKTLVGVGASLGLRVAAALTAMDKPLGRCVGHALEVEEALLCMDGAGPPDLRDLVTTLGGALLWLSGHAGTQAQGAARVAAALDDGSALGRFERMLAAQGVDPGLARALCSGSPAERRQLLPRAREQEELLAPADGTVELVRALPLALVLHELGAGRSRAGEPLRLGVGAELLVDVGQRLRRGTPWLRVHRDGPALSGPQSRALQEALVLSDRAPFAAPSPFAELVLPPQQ

PEPT1 [4] = target: T1, PEPT1; assay: [3H]Gly-Sar uptake inhibition in AsPC-1 cells; format: cell-based; settings: read-out: IC50 [3H]Gly-Sar uptake inhibition AsPC-1; AsPC-1 cells, 10 μmol/L Gly-Sar, 30 min; mean ± SD, n = 3
Chemical stability = format: physicochemical; settings: pH 7.4 phosphate buffer, 37 °C; mean ± SD, n = 3
Capan-2 cell monolayers = assay: Apical-to-basolateral permeability across Capan-2 monolayers; format: in vitro ADME, human; settings: 1 mM verapamil (efflux pump inhibitor); data not shown
Capan-2 cells = assay: Cell proliferation; format: cell-based; settings: Homo sapiens, Capan-2, pH 6, read-out: GI50 Capan-2
Procedure, shortened: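 Capan-2 cells (passages 50-54) in antibiotic-free RPMI-1640 plus 10% FBS were plated at 125,000 per well and allowed 24 h to attach. After a rinse with pH 6.0 uptake buffer, they received test compound in the same buffer (twofold series, 4 to 0.25 mmol/L; buffer-only wells as 100% viability) for 4 h at 37 °C. Two washes and 24 h recovery in medium followed.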

5′-L-Valyl-L-phenylalanyl-floxuridine
IC50 (PEPT1 [1]): 460 ± 20 µM | t1/2 human plasma [2]: 76.0 ± 14.1 min | t1/2 cell homogenates Caco-2 (Caco-2 cell homogenates): 57.6 ± 9.3 min | t1/2 cell homogenates Capan-2 (Capan-2 cell homogenates): 56.2 ± 12.8 min | IC50 (PEPT1 [3]): 2880 ± 10 µM | t1/2 cell homogenates AsPC-1 (AsPC-1 cell homogenates): 51.6 ± 4.2 min | t1/2 in the presence of thymidine phosphorylase (thymidine phosphorylase): >500 min | IC50 (PEPT1 [4]): 1030 ± 80 µM | t1/2 buffer pH 7.4 (Chemical stability): 104.7 ± 7.0 min

NCC(=O)OC[C@H]1O[C@@H](n2cc(F)c(=O)[nH]c2=O)C[C@@H]1O [5′-L-glycyl-floxuridine]
IC50 (PEPT1 [1]): 2790 ± 80 µM | t1/2 human plasma [2]: 72.1 ± 15.0 min | t1/2 cell homogenates Caco-2 (Caco-2 cell homogenates): 24.1 ± 2.0 min | t1/2 cell homogenates Capan-2 (Capan-2 cell homogenates): 49.7 ± 5.6 min | IC50 (PEPT1 [3]): 2280 ± 590 µM | t1/2 cell homogenates AsPC-1 (AsPC-1 cell homogenates): 27.6 ± 5.8 min | t1/2 in the presence of thymidine phosphorylase (thymidine phosphorylase): 250 ± 54 min | IC50 (PEPT1 [4]): 2710 ± 530 µM | t1/2 buffer pH 7.4 (Chemical stability): 85.5 ± 3.2 min

CC[C@H](C)[C@H](N)C(=O)NCC(=O)OC[C@H]1O[C@@H](n2cc(F)c(=O)[nH]c2=O)C[C@@H]1O [5′-L-isoleucyl-L-glycyl-floxuridine, 5′-L-Isoleucyl-L-glycyl-floxuridine]
IC50 (PEPT1 [1]): 440 ± 20 µM | t1/2 human plasma [2]: 9.5 ± 0.5 min | t1/2 cell homogenates Caco-2 (Caco-2 cell homogenates): 20.5 ± 1.1 min | t1/2 cell homogenates Capan-2 (Capan-2 cell homogenates): 18.7 ± 1.4 min | IC50 (PEPT1 [3]): 390 ± 10 µM | t1/2 cell homogenates AsPC-1 (AsPC-1 cell homogenates): 25.1 ± 5.8 min | t1/2 in the presence of thymidine phosphorylase (thymidine phosphorylase): 223 ± 54 min | IC50 (PEPT1 [4]): 290 µM | t1/2 buffer pH 7.4 (Chemical stability): 33.5 ± 2.4 min

CC[C@H](C)[C@H](N)C(=O)OC[C@H]1O[C@@H](n2cc(F)c(=O)[nH]c2=O)C[C@@H]1O [5′-L-isoleucyl-floxuridine]
IC50 (PEPT1 [1]): 2380 ± 120 µM | t1/2 human plasma [2]: 271.4 ± 3.2 min | t1/2 cell homogenates Caco-2 (Caco-2 cell homogenates): 192.3 ± 31.8 min | t1/2 cell homogenates Capan-2 (Capan-2 cell homogenates): 139.9 ± 15.3 min | IC50 (PEPT1 [3]): 720 ± 30 µM | t1/2 cell homogenates AsPC-1 (AsPC-1 cell homogenates): 198.0 ± 70.2 min | t1/2 in the presence of thymidine phosphorylase (thymidine phosphorylase): >500 min | IC50 (PEPT1 [4]): 4120 ± 1750 µM | t1/2 buffer pH 7.4 (Chemical stability): 1194.5 ± 660.6 min

CC(C)C[C@H](N)C(=O)NCC(=O)OC[C@H]1O[C@@H](n2cc(F)c(=O)[nH]c2=O)C[C@@H]1O [5′-L-leucyl-L-glycyl-floxuridine, 5′-L-Leucyl-L-glycyl-floxuridine]
IC50 (PEPT1 [1]): 340 ± 10 µM | t1/2 human plasma [2]: 6.7 ± 0.3 min | t1/2 cell homogenates Caco-2 (Caco-2 cell homogenates): 4.1 ± 0.1 min | t1/2 cell homogenates Capan-2 (Capan-2 cell homogenates): 3.9 ± 1.1 min | IC50 (PEPT1 [3]): 3800 ± 600 µM | t1/2 cell homogenates AsPC-1 (AsPC-1 cell homogenates): 3.6 ± 0.8 min | t1/2 in the presence of thymidine phosphorylase (thymidine phosphorylase): 138 ± 11 min | IC50 (PEPT1 [4]): 510 ± 30 µM | t1/2 buffer pH 7.4 (Chemical stability): 23.2 ± 4.1 min

CC(C)C[C@H](N)C(=O)OC[C@H]1O[C@@H](n2cc(F)c(=O)[nH]c2=O)C[C@@H]1O [5′-L-leucyl-floxuridine]
IC50 (PEPT1 [1]): 1450 ± 70 µM | t1/2 human plasma [2]: 82.4 ± 8.7 min | t1/2 cell homogenates Caco-2 (Caco-2 cell homogenates): 3.2 ± 0.2 min | t1/2 cell homogenates Capan-2 (Capan-2 cell homogenates): 4.7 ± 2.1 min | IC50 (PEPT1 [3]): 3510 ± 110 µM | t1/2 cell homogenates AsPC-1 (AsPC-1 cell homogenates): 2.0 ± 0.1 min | IC50 (PEPT1 [4]): 2600 ± 160 µM | t1/2 buffer pH 7.4 (Chemical stability): 83.2 ± 1.7 min

N[C@@H](Cc1ccccc1)C(=O)NCC(=O)OC[C@H]1O[C@@H](n2cc(F)c(=O)[nH]c2=O)C[C@@H]1O [5′-L-phenylalanyl-L-glycyl-floxuridine, 5′-L-Phenylalanyl-L-glycyl-floxuridine]
IC50 (PEPT1 [1]): 790 ± 20 µM | t1/2 human plasma [2]: 9.7 ± 0.8 min | t1/2 cell homogenates Caco-2 (Caco-2 cell homogenates): 6.3 ± 0.6 min | t1/2 cell homogenates Capan-2 (Capan-2 cell homogenates): 4.3 ± 0.9 min | IC50 (PEPT1 [3]): 780 ± 560 µM | t1/2 cell homogenates AsPC-1 (AsPC-1 cell homogenates): 10.2 ± 0.3 min | t1/2 in the presence of thymidine phosphorylase (thymidine phosphorylase): 119 ± 30 min | IC50 (PEPT1 [4]): 880 ± 220 µM | t1/2 buffer pH 7.4 (Chemical stability): 132.1 ± 10.2 min

N[C@@H](Cc1ccccc1)C(=O)N[C@@H](Cc1ccc(O)cc1)C(=O)OC[C@H]1O[C@@H](n2cc(F)c(=O)[nH]c2=O)C[C@@H]1O [5′-L-phenylalanyl-L-tyrosyl-floxuridine, 5′-L-Phenylalanyl-L-tyrosyl-floxuridine]
IC50 (PEPT1 [1]): 1200 ± 160 µM | t1/2 human plasma [2]: 80.6 ± 3.7 min | t1/2 cell homogenates Caco-2 (Caco-2 cell homogenates): 103.8 ± 55.5 min | t1/2 cell homogenates Capan-2 (Capan-2 cell homogenates): 42.8 ± 0.0 min | IC50 (PEPT1 [3]): 660 ± 250 µM | effect of verapamil on permeability in Capan-2 cells (Capan-2 cell monolayers): not affected | t1/2 cell homogenates AsPC-1 (AsPC-1 cell homogenates): 59.7 ± 1.4 min | t1/2 in the presence of thymidine phosphorylase (thymidine phosphorylase): >500 min | IC50 (PEPT1 [4]): 610 ± 180 µM | t1/2 buffer pH 7.4 (Chemical stability): 233.9 ± 6.6 min

N[C@@H](Cc1ccccc1)C(=O)OC[C@H]1O[C@@H](n2cc(F)c(=O)[nH]c2=O)C[C@@H]1O [5′-L-phenylalanyl-floxuridine]
IC50 (PEPT1 [1]): 3710 ± 2130 µM | t1/2 human plasma [2]: 62.8 ± 0.8 min | t1/2 cell homogenates Caco-2 (Caco-2 cell homogenates): 11.1 ± 9.9 min | t1/2 cell homogenates Capan-2 (Capan-2 cell homogenates): 3.0 ± 0.1 min | IC50 (PEPT1 [3]): 1990 ± 820 µM | t1/2 cell homogenates AsPC-1 (AsPC-1 cell homogenates): 11.8 ± 1.7 min | t1/2 in the presence of thymidine phosphorylase (thymidine phosphorylase): >500 min | IC50 (PEPT1 [4]): 1970 ± 90 µM | t1/2 buffer pH 7.4 (Chemical stability): 187.0 ± 19.0 min

CC(C)[C@H](N)C(=O)OC[C@H]1O[C@@H](n2cc(F)c(=O)[nH]c2=O)C[C@@H]1O [5′-L-valyl-floxuridine]
IC50 (PEPT1 [1]): 2410 ± 280 µM | t1/2 human plasma [2]: 131.5 ± 54.1 min | t1/2 cell homogenates Caco-2 (Caco-2 cell homogenates): 9.4 ± 0.5 min | t1/2 cell homogenates Capan-2 (Capan-2 cell homogenates): 5.2 ± 2.4 min | IC50 (PEPT1 [3]): 1880 ± 180 µM | t1/2 cell homogenates AsPC-1 (AsPC-1 cell homogenates): 18.7 ± 6.7 min | IC50 (PEPT1 [4]): 2910 ± 380 µM | t1/2 buffer pH 7.4 (Chemical stability): 304.0 ± 33.3 min

NCC(=O)N1CCC[C@H]1C(=O)O [glycylproline (Gly-Pro), glycylproline] (H-Gly-Pro-OH)
GI50 (Capan-2 cells): 29500 ± 6500 µM

CN(CC(=O)O)C(=O)CN [glycylsarcosine (Gly-Sar), glycylsarcosine] (H-Gly-[Sar]-OH)
GI50 (Capan-2 cells): 25700 ± 8100 µM
